# According to ChEMBL document CHEMBL1149898, “A biaryl xanthone derivative having axial chirality from Penicillium vinaceum” (J Nat Prod, 2008):
# Activity calls are given as the source filed them. The calls are words filed in the database; no cut-off is given here.
# Legend:
# Saccharomyces cerevisiae = assay: Antifungal activity against Saccharomyces cerevisiae after 18 to 24 hrs by disk diffusion test; assay type: functional, organism-based
# Procedure, shortened: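 Diluted yeast inoculum was spread on 90 mm agar plates supplemented with 2% glucose and dried for 5–15 min. Disks loaded with 10, 50, 100 and 200 µg of compound were placed on top. Plates were incubated 18–24 h at 28 °C, then inhibition zone diameters were measured.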
# Escherichia coli = assay: Antibacterial activity against Escherichia coli by disk diffusion test; assay type: functional, organism-based
# Procedure, shortened: (§1)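 Bacterial suspensions were grown 2–5 h to a suitable OD, diluted with water and swabbed evenly over agar. After the inoculum dried, disks carrying 10, 50, 100 and 200 µg of compound were applied. Plates were incubated overnight, and zone diameters around the disks were measured.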
# Paracentrotus lividus = assay: Inhibition of sea urchin egg fertilization by sea urchin sperm assessed as inhibition of divided eggs by light microscopy; assay type: functional, organism-based
# Procedure, shortened: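 Eggs were rinsed, filtered and diluted in artificial seawater to 2000 eggs/mL. "Dry" sperm was diluted 1:50 in ASW, and 10 µL was added per 1 mL eggs at 20 °C. Compounds were in DMSO at 50 µg/mL, with DMSO-only controls. Eggs were cultured at room temperature with gentle agitation, and percent divided eggs was scored by light microscopy 30 min post-fertilization.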
# [1] = system: Agrobacterium tumefaciens; assay: Antitumor activity against Agrobacterium tumefaciens-induced 10 ppm crown gall tumor in potato tubers at […] after 21 days by crown gall tumor potato disk test; assay type: functional
# Procedure, shortened: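 Potato tubers were surface-sterilized in 1% NaOCl for 20 min and cut into 5 mm disks, 10 per 2% agar plate. A 48 h Agrobacterium tumefaciens culture, mixed with compound in DMSO at 10 or 100 µg/mL, was applied to each disk. Plates were kept at 28 °C for 21 days. Tumors per disk were counted; % inhibition = 100 − (mean tumors sample/mean control)×100.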
# Bacillus subtilis = assay: Antibacterial activity against Bacillus subtilis by disk diffusion test; assay type: functional, organism-based; procedure, shortened: as §1
# Staphylococcus aureus = assay: Antibacterial activity against Staphylococcus aureus by disk diffusion test; assay type: functional, organism-based; procedure, shortened: as §1
IC50 (Paracentrotus lividus),Compound,Activity (Saccharomyces cerevisiae),Activity (Escherichia coli),inhibition (INH) [1],Activity (Bacillus subtilis),Activity (Staphylococcus aureus)
0.12 µg/mL,CC(=O)c1cc2c(=O)c3c(C(=O)O)c(O)c(O)cc3oc2c(C(C)=O)c1-c1coc2cc(O)c(O)c(C(=O)O)c2c1=O [VINAXANTHONE],inactive,inactive,67%,inactive,inactive
0.71 µg/mL,CC(=O)c1cc2c(=O)c3c(C(=O)O)c(O)c(O)cc3oc2c(C(C)=O)c1C1COc2cc(O)c(O)c(C(=O)O)c2C1=O (stereo not drawn),inactive,inactive,12%,inactive,inactive
0.05 µg/mL,COc1oc2cc(O)c(O)c(C(=O)O)c2c(=O)c1-c1c(C(C)=O)cc2c(=O)c3c(C(=O)O)c(O)c(O)cc3oc2c1C(C)=O,inactive,inactive,72%,inactive,inactive
